Source: ChEMBL document CHEMBL3400039, “Design, synthesis and in vitro cell-based evaluation of the anti-cancer activities of hispolon analogs” (Bioorg Med Chem, 2015)
Calls of active or inactive are those of the source. The calls are words filed in the database; no cut-off is given here.

Columns and labels:
HEK293 [1] = experiment: Resistance index, ratio of IC50 for HEK293 cells expressing ABCB1 to IC50 for HEK293 cells expressing pcDNA3.1; parameters: species or system Homo sapiens
Outline: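 Fold resistance is the IC50 in P-glycoprotein-overexpressing HEK293/ABCB1 cells divided by the IC50 in empty-vector HEK293/pcDNA3.1 cells. IC50s from the 72 h MTT assay; paclitaxel was the positive-control ABCB1 substrate.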

[2] = Cytotoxicity against human HCT116 cells after 72 hrs by MTT assay; format: functional, cell-based; details: HCT-116, 72 h
Outline: (§1)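 Cells kept as adherent monolayers in DMEM with 10% FBS, 37°C, 5% CO2. Trypsin-harvested, seeded at 5 × 10^3 cells/well, then exposed to compound at 0.1 to 100 µM for 72 h. MTT (4 mg/ml) added for 4 h, formazan dissolved in DMSO, absorbance read at 570 nm. At least three experiments, each in triplicate; mean±SD.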

HEK293 [3] = experiment: Cytotoxicity against HEK293 cells expressing ABCB1 after 72 hrs by MTT assay; format: functional, cell-based; details: Homo sapiens, HEK293, 72 h; outline: as §1
MDA-MB-231 [4] = experiment: Cytotoxicity against human MDA-MB-231 cells after 72 hrs by MTT assay; format: functional, cell-based; details: MDA-MB-231, 72 h; outline: as §1
[5] = Cytotoxicity against human S1 cells after 72 hrs by MTT assay; format: functional, cell-based; details: S1, 72 h; outline: as §1
DU-145 [6] = experiment: Cytotoxicity against human DU145 cells after 72 hrs by MTT assay; format: functional, cell-based; details: DU-145, 72 h; outline: as §1
HEK293 [7] = experiment: Cytotoxicity against HEK293 cells expressing pcDNA3.1 after 72 hrs by MTT assay; format: cell-based; details: Homo sapiens, HEK293, 72 h; outline: as §1
[8] = Cytotoxicity against human PC3 cells after 72 hrs by MTT assay; format: functional, cell-based; details: PC-3, 72 h; outline: as §1
MDCK [9] = experiment: Cytotoxicity against MDCK cells after 72 hrs by MTT assay; format: cell-based; details: Canis lupus familiaris; outline: as §1
[10] = Cytotoxicity against mouse NIH/3T3 cells after 72 hrs by MTT assay; format: cell-based; details: NIH3T3, 72 h; outline: as §1
DU-145 [11] = experiment: Cytotoxicity against human DU145 cells at 100 uM after 72 hrs by MTT assay; format: functional, cell-based; outline: as §1
PC-3 = experiment: Cytotoxicity against human PC3 cells at 100 uM after 72 hrs by MTT assay; format: functional, cell-based; outline: as §1
MCF7 = experiment: Cytotoxicity against human MCF7 cells at 100 uM after 72 hrs by MTT assay; format: functional, cell-based; outline: as §1
[12] = Cytotoxicity against mouse NIH/3T3 cells at 100 uM after 72 hrs by MTT assay; format: cell-based; details: nih3t3, 72 h; outline: as §1
HCT-116 = experiment: Cytotoxicity against human HCT116 cells at 100 uM after 72 hrs by MTT assay; format: functional, cell-based; outline: as §1
HEK293 [13] = experiment: Cytotoxicity against HEK293 cells expressing pcDNA3.1 at 100 uM after 72 hrs by MTT assay; format: cell-based; details: human, hek293, 72 h; outline: as §1
MDA-MB-231 [14] = experiment: Cytotoxicity against human MDA-MB-231 cells at 100 uM after 72 hrs by MTT assay; format: functional, cell-based; outline: as §1
S1 = experiment: Cytotoxicity against human S1 cells at 100 uM after 72 hrs by MTT assay; format: functional, cell-based; outline: as §1
MDCK [15] = experiment: Cytotoxicity against MDCK cells at 100 uM after 72 hrs by MTT assay; format: cell-based, Canis lupus familiaris; details: dog; outline: as §1

Compound	Ratio IC50 (HEK293 [1])	IC50 [2] [µM]	IC50 (HEK293 [3]) [µM]	IC50 (MDA-MB-231 [4]) [µM]	IC50 [5] [µM]	IC50 (DU-145 [6]) [µM]	IC50 (HEK293 [7]) [µM]	IC50 [8] [µM]	IC50 (MDCK [9]) [µM]	IC50 [10] [µM]	Activity (DU-145 [11])	Activity (PC-3)	Activity (MCF7)	Activity [12]	Activity (HCT-116)	Activity (HEK293 [13])	Activity (MDA-MB-231 [14])	Activity (S1)	Activity (MDCK [15])
COc1cc(/C=C/c2cc(C)no2)ccc1O	1.1	33.4	41.3	34.6	50.5	28.9	36.2	20.9	29.8	> 100									
COc1ccc(CCC(=O)CC(C)=O)cc1											inactive	inactive	inactive	Non-toxic	inactive	Non-toxic	inactive	inactive	Non-toxic
Cc1cc(CCc2ccc(O)cc2)on1											inactive	inactive	inactive	Non-toxic	inactive	Non-toxic	inactive	inactive	Non-toxic
Cc1cc(/C=C/c2ccc(O)cc2)[nH]n1	0.9	38.8	68.9	23.2	32.9		77.4	48.1	80	59.2									
CC(=O)O[C@H]1C(=O)[C@@]2(C)[C@H]([C@H](OC(=O)c3ccccc3)[C@]3(O)C[C@H](OC(=O)[C@H](O)[C@@H](NC(=O)c4ccccc4)c4ccccc4)C(C)=C1C3(C)C)[C@]1(OC(C)=O)CO[C@@H]1C[C@@H]2O [PACLITAXEL]	9		0.36				0.04												
COc1ccc(/C=C/c2cc(C)n[nH]2)cc1OC	1.4	51.3	33.2	38.8	22.4	18.5		12.6	54.1	68.4									
COc1cc(/C=C/c2cc(C)[nH]n2)ccc1O	0.9	78.8	45.2	67	29.4	32.2	47.7	16.5	35.4	66.3									
COc1ccc(CCc2cc(C)no2)cc1											inactive	inactive	inactive	Non-toxic	inactive	Non-toxic	inactive	inactive	Non-toxic
CC(=O)CC(=O)/C=C/c1ccc(O)cc1	1.1	36.5	11.6	6.8	10.6	8.8		20.2	30.6	18.9									
COc1cc(CCc2cc(C)no2)ccc1O											inactive	inactive	inactive	Non-toxic	inactive	Non-toxic	inactive	inactive	Non-toxic
COc1cc(CCc2cc(C)n[nH]2)ccc1O											inactive	inactive	inactive	Non-toxic	inactive	Non-toxic	inactive	inactive	Non-toxic
COc1ccc(CCc2cc(C)n[nH]2)cc1											inactive	inactive	inactive	Non-toxic	inactive	Non-toxic	inactive	inactive	Non-toxic
COc1ccc(CCc2cc(C)n[nH]2)cc1OC											inactive	inactive	inactive	Non-toxic	inactive	Non-toxic	inactive	inactive	Non-toxic
Cc1cc(CCc2ccc(O)cc2)[nH]n1											inactive	inactive	inactive	Non-toxic	inactive	Non-toxic	inactive	inactive	Non-toxic
COc1ccc(/C=C/C(=O)CC(C)=O)cc1	0.9	11.9	16.3	25	44.6	9.1	18.7	15.8	41.6	48.2									
CC(=O)CC(=O)CCc1ccc(O)cc1											inactive	inactive	inactive	Non-toxic	inactive	Non-toxic	inactive	inactive	Non-toxic
COc1ccc(CCC(=O)CC(C)=O)cc1OC											inactive	inactive	inactive	Non-toxic	inactive	Non-toxic	inactive	inactive	Non-toxic
Cc1cc(/C=C/c2ccc(O)cc2)on1	1	67.9		55.5	44.2	67.2		50.2	58.3	88.5									
COc1ccc(CCc2cc(C)no2)cc1OC											inactive	inactive	inactive	Non-toxic	inactive	Non-toxic	inactive	inactive	Non-toxic
Cc1cc(/C=C/c2ccc(O)c(O)c2)[nH]n1	1.3		39.4		55.3	33.1	29.7	23.2	> 100	88.4									
